Laboratory results: ChEMBL document CHEMBL2040780, “Antiarrhythmic properties of phenylpiperazine derivatives of phenytoin with α₁-adrenoceptor affinities” (Bioorg Med Chem, 2012)
The source made the active and inactive calls. The rule behind the calls is not given here.

Columns and labels:
Rattus norvegicus [1] = experiment: Cardiotoxicity in Wistar rat assessed as effect on P-Q interval at 2.5 mg/kg, iv after 15 mins; type: toxicity, organism-based; set-up: dose 2.5 mg/kg, route intravenous; details: in vivo, 0.25 h
How it was run: (§1)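 Male Wistar rats (180–250 g), anaesthetised with thiopental 60 mg/kg ip. Compound given iv in water at 10 mg/kg, or at a lower starting dose of 5 or 2.5 mg/kg. Standard lead II ECG recorded at 50 mm/s just before dosing and at 1, 5 and 15 min after. Heart rate and P–Q, Q–T and QRS intervals were read. n=6 per group, mean ± SEM, one-way ANOVA.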

Rattus norvegicus [2] = experiment: Hypotensive activity in normotensive Wistar rat assessed as decrease in systolic blood pressure at 2.5 to 10 mg/kg, iv after 1 min measured up to 60 mins; type: organism-based, Artery; set-up: dose 2.5-10 mg/kg, route intravenous; details: in vivo
How it was run: (§2)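 Right carotid artery cannulated with heparin-saline-filled tubing for blood pressure recording. After 5 min stabilisation, compound injected iv into the caudal vein (2.5–10 mg/kg, 1 ml/kg). Systolic and diastolic pressure followed for 60 min. n=6 per group, mean ± SEM, one-way ANOVA.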

Rattus norvegicus [3] = experiment: Antiarrhythmic activity in barium chloride-induced Wistar rat arrhythmia model assessed as protection against mortality at 2.5 to 10 mg/kg, iv administered 15 mins prior to barium chloride-challenge; type: functional, organism-based; details: Heart
How it was run: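 Szekeres model in male Wistar rats. Activity is gradual disappearance of arrhythmia with restored sinus rhythm; protection against disturbances and death scored. Groups of 6 animals.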

Rattus norvegicus [4] = experiment: Cardiotoxicity in Wistar rat assessed as effect on Q-T interval at 2.5 mg/kg, iv after 5 mins; type: toxicity, organism-based; set-up: dose 2.5 mg/kg, route intravenous; details: in vivo; how it was run: as §1
[5] = target: T1, Adrenergic receptor alpha-1 (Rattus norvegicus, UniProt P15823+P23944+P43140); experiment: Displacement of [3H]prazosin from alpha1 adrenoceptor in rat cerebral cortex after 30 mins by microbeta scintillation counting; type: tissue-based
T1 sequence (P15823 whole entry): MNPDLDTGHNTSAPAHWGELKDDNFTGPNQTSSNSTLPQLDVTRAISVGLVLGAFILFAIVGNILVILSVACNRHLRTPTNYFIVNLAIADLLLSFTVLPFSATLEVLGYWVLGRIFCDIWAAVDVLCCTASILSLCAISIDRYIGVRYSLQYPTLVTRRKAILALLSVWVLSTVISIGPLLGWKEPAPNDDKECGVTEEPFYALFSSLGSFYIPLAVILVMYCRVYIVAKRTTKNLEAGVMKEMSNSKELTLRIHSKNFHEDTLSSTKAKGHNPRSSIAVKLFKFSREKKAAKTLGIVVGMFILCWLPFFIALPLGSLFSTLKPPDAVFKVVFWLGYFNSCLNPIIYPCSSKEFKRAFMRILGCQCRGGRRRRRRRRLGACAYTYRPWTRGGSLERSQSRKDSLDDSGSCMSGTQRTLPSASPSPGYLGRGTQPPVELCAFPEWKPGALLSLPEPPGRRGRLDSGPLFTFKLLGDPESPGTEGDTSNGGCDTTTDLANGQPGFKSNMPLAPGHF
T1 sequence (P23944 whole entry): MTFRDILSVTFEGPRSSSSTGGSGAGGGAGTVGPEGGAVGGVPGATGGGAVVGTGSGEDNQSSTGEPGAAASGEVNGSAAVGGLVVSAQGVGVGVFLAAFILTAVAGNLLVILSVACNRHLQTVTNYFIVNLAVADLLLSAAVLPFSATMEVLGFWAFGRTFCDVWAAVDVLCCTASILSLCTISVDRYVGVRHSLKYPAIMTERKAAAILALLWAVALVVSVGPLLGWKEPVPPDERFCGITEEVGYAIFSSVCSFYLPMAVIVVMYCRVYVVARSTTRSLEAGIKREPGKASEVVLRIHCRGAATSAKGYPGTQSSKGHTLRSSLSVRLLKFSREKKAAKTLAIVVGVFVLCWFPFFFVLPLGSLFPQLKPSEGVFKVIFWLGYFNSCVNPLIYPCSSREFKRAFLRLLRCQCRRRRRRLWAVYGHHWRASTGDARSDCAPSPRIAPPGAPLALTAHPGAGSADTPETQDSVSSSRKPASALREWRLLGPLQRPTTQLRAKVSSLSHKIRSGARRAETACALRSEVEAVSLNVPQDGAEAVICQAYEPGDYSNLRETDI
T1 sequence (P43140 whole entry): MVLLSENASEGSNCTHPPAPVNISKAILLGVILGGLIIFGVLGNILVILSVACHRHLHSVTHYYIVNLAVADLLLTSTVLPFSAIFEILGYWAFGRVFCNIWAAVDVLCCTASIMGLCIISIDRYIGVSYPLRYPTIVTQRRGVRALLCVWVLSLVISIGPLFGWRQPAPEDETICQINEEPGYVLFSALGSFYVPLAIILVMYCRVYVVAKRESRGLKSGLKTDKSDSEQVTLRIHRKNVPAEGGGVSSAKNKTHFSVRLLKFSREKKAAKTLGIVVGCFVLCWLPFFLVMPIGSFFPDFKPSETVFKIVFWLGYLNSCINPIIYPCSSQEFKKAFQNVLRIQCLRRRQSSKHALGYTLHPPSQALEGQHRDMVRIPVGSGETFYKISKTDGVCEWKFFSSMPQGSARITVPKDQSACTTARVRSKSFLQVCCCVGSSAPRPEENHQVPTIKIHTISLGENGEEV
How it was run: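 Rat cerebral cortex homogenised in ice-cold 50 mM Tris-HCl (pH 7.6 at 25 °C), washed twice at 20000×g and resuspended at 10 mg wet weight/ml. Incubated with [3H]prazosin (19.5 Ci/mmol) and test compound for 30 min at 25 °C. Nonspecific binding defined with 10 µM phentolamine. GF/B filtration, scintillation counting, three-parameter logistic competition fit.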

Rattus norvegicus [6] = experiment: Antiarrhythmic activity in Wistar rat assessed as effect on heart beat at 2.5 mg/kg, iv after 1 min; type: functional; how it was run: as §1
Rattus norvegicus [7] = experiment: Antiarrhythmic activity in Wistar rat assessed as effect on heart beat at 2.5 mg/kg, iv after 15 mins; type: functional; how it was run: as §1
Rattus norvegicus [8] = experiment: Cardiotoxicity in Wistar rat assessed as effect on P-Q interval at 2.5 mg/kg, iv after 1 min; type: toxicity, organism-based; set-up: dose 2.5 mg/kg, route intravenous; details: in vivo; how it was run: as §1
Rattus norvegicus [9] = experiment: Antiarrhythmic activity in Wistar rat assessed as protection against adrenaline-induced extrasystoles at 2.5 to 10 mg/kg, iv administered 15 mins prior to adrenaline-challenge; type: functional, organism-based; details: Heart
How it was run: (§3)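 Szekeres model in male Wistar rats anaesthetised with thiopental (60 mg/kg ip). Test compound given iv in water (2.5–10 mg/kg) 15 min before adrenaline 20 µg/kg iv. Scored for extrasystoles, bigeminy and mortality; activity means no premature beats and inhibited arrhythmia versus controls.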

Rattus norvegicus [10] = experiment: Cardiotoxicity in Wistar rat assessed as effect on Q-T interval at 2.5 mg/kg, iv after 15 mins; type: toxicity, organism-based; set-up: dose 2.5 mg/kg, route intravenous; details: in vivo, 0.25 h; how it was run: as §1
Rattus norvegicus [11] = experiment: Antiarrhythmic activity in iv dosed Wistar rat assessed as protection against adrenaline-induced arrhythmia administered 15 mins prior to adrenaline-challenge; type: functional; details: Heart; how it was run: as §3
Rattus norvegicus [12] = experiment: Cardiotoxicity in Wistar rat assessed as effect on QRS interval at 2.5 mg/kg, iv after 15 mins; type: toxicity, organism-based; set-up: dose 2.5 mg/kg, route intravenous; details: in vivo, 0.25 h; how it was run: as §1
Rattus norvegicus [13] = experiment: Cardiotoxicity in Wistar rat assessed as effect on P-Q interval at 2.5 mg/kg, iv after 5 mins; type: toxicity, organism-based; set-up: dose 2.5 mg/kg, route intravenous; details: in vivo; how it was run: as §1
Rattus norvegicus [14] = experiment: Cardiotoxicity in Wistar rat assessed as effect on Q-T interval at 2.5 mg/kg, iv after 1 min; type: toxicity, organism-based; set-up: dose 2.5 mg/kg, route intravenous; details: in vivo; how it was run: as §1
Rattus norvegicus [15] = experiment: Antiarrhythmic activity in Wistar rat assessed as effect on heart beat at 2.5 mg/kg, iv after 5 mins; type: functional; how it was run: as §1
Rattus norvegicus [16] = experiment: Antiarrhythmic activity in Wistar rat assessed as protection against adrenaline-induced bigeminy at 2.5 to 10 mg/kg, iv administered 15 mins prior to adrenaline-challenge; type: functional, organism-based; details: Heart; how it was run: as §3
Rattus norvegicus [17] = experiment: Cardiotoxicity in Wistar rat assessed as effect on QRS interval at 2.5 mg/kg, iv after 1 min; type: toxicity, organism-based; set-up: dose 2.5 mg/kg, route intravenous; details: in vivo; how it was run: as §1
Rattus norvegicus [18] = experiment: Hypotensive activity in normotensive Wistar rat assessed as decrease in diastolic blood pressure at 2.5 to 10 mg/kg, iv after 1 min measured up to 60 mins; type: organism-based, Artery; set-up: dose 2.5-10 mg/kg, route intravenous; details: in vivo; how it was run: as §2
Rattus norvegicus [19] = experiment: Cardiotoxicity in Wistar rat assessed as effect on QRS interval at 2.5 mg/kg, iv after 5 mins; type: toxicity, organism-based; set-up: dose 2.5 mg/kg, route intravenous; details: in vivo; how it was run: as §1
Rattus norvegicus [20] = experiment: Antiarrhythmic activity in iv dosed Wistar rat assessed as protection against adrenaline-induced extrasystoles administered 15 mins prior to adrenaline-challenge; type: functional, organism-based; details: Heart; how it was run: as §3
Rattus norvegicus [21] = experiment: Antiarrhythmic activity in iv dosed Wistar rat assessed as protection against adrenaline-induced bigeminy administered 15 mins prior to adrenaline-challenge; type: functional, organism-based; details: Heart; how it was run: as §3

For COc1ccccc1N1CCN(CCCCN2C(=O)N(C)C(=O)C2(c2ccccc2)c2ccccc2)CC1.Cl, the Activity (Rattus norvegicus [1]) was 49 ms, the Activity (Rattus norvegicus [2]) was “Toxic” and the Activity (Rattus norvegicus [3]) was “Active”. It also gave an Activity (Rattus norvegicus [4]) of 81 ms, a Ki [5] of 4.7 nM and a pKi [5] of 8.33. It also gave an Activity (Rattus norvegicus [6]) of 338 min⁻¹, an Activity (Rattus norvegicus [7]) of 346 min⁻¹ and an Activity (Rattus norvegicus [8]) of 50 ms. The Activity (Rattus norvegicus [9]) was “Active”, the Activity (Rattus norvegicus [10]) was 86 ms and the ED50 (Rattus norvegicus [11]) was 0.1 mg/kg. It also gave an Activity (Rattus norvegicus [12]) of 22 ms, an Activity (Rattus norvegicus [13]) of 51 ms and an Activity (Rattus norvegicus [14]) of 83 ms. For the same compound, the Activity (Rattus norvegicus [15]) was 333 min⁻¹, the Activity (Rattus norvegicus [16]) was “Active” and the Activity (Rattus norvegicus [17]) was 22 ms. For the same compound, the Activity (Rattus norvegicus [18]) was “Toxic” and the Activity (Rattus norvegicus [19]) was 22 ms.

With CC(C)NCC(O)COc1cccc2ccccc12 (configuration not stated) the Activity (Rattus norvegicus [20]) was “Active” and the Activity (Rattus norvegicus [21]) was “Active”.
